Bioassay records (PubChem)
Hits are enriched below; roughly 4.2% of the tested compounds scored in any of these assays.
KCNQ1 pot: potentiates or activates the human KCNQ1 potassium channel; P51787; CHO-K1 KCNQ1, thallium flux FluxOR fluorescence; active compounds read high; B-score at 10 µM; 310,000 compounds, 0.35% hits; AID 2648;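 active means fluorescence ratio B-score, a plate-corrected score, at least three library SD, with initial intensity B-score within 5 SD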
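Assay system: stable KCNQ1 CHO-K1 line; medium: assay buffer, equal DMSO in all wells; timing: 90 min dye loading and 20 min compound exposure, both at room temperature; technique: kinetic FluxOR thallium fluorescence, 10-s 1-Hz baseline, 110-s post-stimulus read; read-out basis: B score of baseline-normalized fluorescence ratio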
AI-2 QS modul: modulators of Vibrio harveyi AI-2 quorum sensing system; 300,000 compounds, 0.4% hits; Vibrio harveyi JMH597 AI-2 luminescence/OD600 ratio, 9 h; active compounds read low; strain lacks LuxN and CqsS sensors; 0 = neutral-control median; activity change, % at 7.5 µM; AID 2094; in the data active means activity change below about -75%, passing the limit was not always enough;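 further: luminescence divided by OD600 gain over 9 h not by final OD600 alone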
KCNQ1 block: inhibitors of human KCNQ1 potassium channel | CHO-K1 KCNQ1, FluxOR thallium flux fluorescence; active compounds read high | B-score at 10 µM | P51787 | 310,000 compounds, 1.3% hits;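 active means compounds whose thallium flux B-score, printed positive for inhibition, exceeds three library SD while starting fluorescence stays within three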;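 further: channel opened by potassium depolarization with thallium stimulus after 20 min compound exposure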
Cl transport mod: KCC2 (human) Cl- transport modulation | Q9H2X9 | KCC2 cells, thallium flux FluoZin-2 fluorescence | B-score of Tl+ flux slope (higher = more flux/activation; lower = inhibition) at 10 µM | 190,000 compounds, 2.2% hits;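 active means thallium flux slope and its plate-corrected score both differing from the plate sample mean at a set confidence after two filtering rounds, in either direction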;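 further: slope of fluorescence scaled to starting intensity during 10 to 20 s after thallium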
Target sequence (Q9H2X9 whole entry, looked up): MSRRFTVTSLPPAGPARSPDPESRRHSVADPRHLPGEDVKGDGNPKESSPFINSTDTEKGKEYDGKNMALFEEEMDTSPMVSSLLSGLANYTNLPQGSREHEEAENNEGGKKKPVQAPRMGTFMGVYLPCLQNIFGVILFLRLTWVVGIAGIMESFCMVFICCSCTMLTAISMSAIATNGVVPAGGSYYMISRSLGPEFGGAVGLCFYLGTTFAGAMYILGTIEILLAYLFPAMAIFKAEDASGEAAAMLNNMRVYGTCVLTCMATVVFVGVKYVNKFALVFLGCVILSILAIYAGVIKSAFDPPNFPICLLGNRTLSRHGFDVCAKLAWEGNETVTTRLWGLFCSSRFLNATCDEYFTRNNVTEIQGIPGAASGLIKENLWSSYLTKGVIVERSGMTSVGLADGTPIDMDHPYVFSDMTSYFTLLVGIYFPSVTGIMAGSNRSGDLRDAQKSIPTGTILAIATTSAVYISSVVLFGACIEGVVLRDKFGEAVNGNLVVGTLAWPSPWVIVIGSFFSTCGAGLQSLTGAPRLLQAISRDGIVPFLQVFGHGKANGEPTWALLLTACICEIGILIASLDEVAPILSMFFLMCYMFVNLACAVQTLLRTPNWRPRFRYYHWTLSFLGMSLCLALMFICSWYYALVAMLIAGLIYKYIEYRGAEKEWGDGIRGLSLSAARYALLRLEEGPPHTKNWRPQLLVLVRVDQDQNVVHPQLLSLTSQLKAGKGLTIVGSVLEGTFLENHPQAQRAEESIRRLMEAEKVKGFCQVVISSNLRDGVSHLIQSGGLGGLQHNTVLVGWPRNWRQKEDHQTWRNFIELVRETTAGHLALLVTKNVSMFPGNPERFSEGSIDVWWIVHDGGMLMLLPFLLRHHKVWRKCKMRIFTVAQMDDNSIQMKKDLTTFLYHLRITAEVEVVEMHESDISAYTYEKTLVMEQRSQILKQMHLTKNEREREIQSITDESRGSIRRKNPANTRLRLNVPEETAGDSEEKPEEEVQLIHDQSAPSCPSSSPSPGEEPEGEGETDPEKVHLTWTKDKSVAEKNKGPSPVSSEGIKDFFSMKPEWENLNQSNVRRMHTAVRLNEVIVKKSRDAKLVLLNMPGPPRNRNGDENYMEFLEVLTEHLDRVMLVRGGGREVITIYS
hERG rescue: compounds protecting human hERG from proarrhythmic drug block | Q12809 | CHO-hERG, FluxOR thallium flux, dofetilide IC70 present | activation (rescue from dofetilide block), less the hit threshold, % at 10 µM | 310,000 compounds, 0.51% hits | AID 1511;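 active means activation above the mean of controls blocked by dofetilide plus 5 SD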;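 further: thallium influx through hERG after potassium depolarization seen as dye fluorescence rise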
SUMO Mot1 rescue: SUMOylation pathway inhibition by Mot1-301 growth rescue; S. cerevisiae Mot1-301 growth rescue, ATP luminescence, 38.5C; percent above DMSO median, 100 means doubled; growth rescue, % at 18.8 µM; 320,000 compounds, 1% hits; AID 2716;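 active means every valid replicate shows activation above 250% relative to neutral control wells; inactive means the rest, any valid replicate at or below 250%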;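 further: OY570 slx delta 5 strain wells were the positive control but not used for scaling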
Yeast Mot1 SUMO: SUMO pathway inhibitors in yeast Mot1-301 growth; 2,300 tested, under 10 active; shares compounds with SUMO Mot1 rescue; S. cerevisiae Mot1-301 galactose growth, ATP luminescence, 24 h; -100 = growth of slx-deleted rescue strain; growth activity, percent, % at 42 µM;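 active means Signal drops as the depositor expects, and the fitted half-maximal dose is no more than ten times the top valid tested dose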;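 further: more negative values mean stronger growth rescue toward the control strain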
Numbers without * were called inactive; i = inactive; nt = not tested or not shown; + = active, no number.

SMILES	KCNQ1 pot	AI-2 QS modul	KCNQ1 block	Cl transport mod	hERG rescue	SUMO Mot1 rescue	Yeast Mot1 SUMO
Cc1ccccc1CCN1CCCC(CN(C)C(=O)c2ccc3ncccc3c2)C1 (stereo not given)	i	23	i	nt	-4	-6	nt
CCCCCCCCCCOC(=O)Cn1c(COc2ccccc2OC)[n+](C)c2ccccc21	i	31	i	nt	-6	835*	0
CCN(CC)S(=O)(=O)c1ccc(N2CCCC2)c(C(=O)OCC(=O)Nc2cc(C)on2)c1	i	8	i	0.04	-9	544*	0
CC(C)(C)OC(=O)C(C)(C)O/N=C(\C(=O)O)c1csc(N)n1	i	18	i	-0.17	-1	-28	nt
O=C(CCCC(=O)N(CC(=O)NC1CCCC1)c1cccc(F)c1)Nc1ccccn1	i	26	i	nt	-9	362*	1
CC(C)(C)CC(C)(C)NC(=O)/C=C/C(=O)O	i	7	i	0.049	-9	0	nt
Cc1cccc(N2CN=c3s/c(=C\c4ccccn4)c(=O)n3C2)c1	i	39	i	0.51	-9	441*	0
O=C(NNC(=O)C1CCCCC1)c1ccncc1	i	2	i	nt	-7	-5	nt
CCOc1ccccc1NC1=C(Cl)C(=O)N(Cc2ccccc2)C1=O	i	-16	i	0.27	-3	11	nt
CCN=C1S/C(=C/c2ccc(-c3ccc(F)cc3)o2)C(=O)N1CC	i	0	i	nt	-9	956*	-1
Cc1cc(C)nc(N2CCCC(C(=O)NCCC3=CCCCC3)C2)n1 (stereo not given)	i	8	i	nt	-12	10	nt
Cc1ccc(C(=O)Nc2nc(-c3ccc(F)cc3)cs2)o1	i	22	i	nt	-10	410*	-2
Cc1cccc(NC(=O)CSCC(=O)N2CCCc3ccccc32)c1	i	8	i	nt	-10	503*	0
CC(=O)/C(N)=N/Nc1cccc(Cl)c1	i	2	i	-0.0032	-10	437*	-1
COc1cccc(NC(=O)CN(C)C(=O)C2CCN(C(=O)c3ccccc3C)CC2)c1	i	5	i	nt	-6	0	nt
CN(CCOc1ccc(Cl)cc1)CC(=O)Nc1ccc(OC(F)F)cc1	i	8	i	nt	-9	403*	-1
COc1cc(/C=N/n2c(C3CCCCC3)n[nH]c2=S)cc(OC)c1O	i	19	i	nt	-4	400*	1
COc1cc(C(=O)Nn2cnnc2)ccc1OC(F)F	i	-4	i	nt	-4	146	nt
Cc1nn(Cc2ccc(C(=O)Nc3ccccc3C(F)(F)F)o2)c(C)c1Br	i	19	i	0.31	-16	440*	0
CCN1CCN(CCNC(=O)c2cc(Cl)c(NC(=O)C3=C(C)OCCS3)cc2OC)CC1	i	7	i	nt	-7	397	nt
CC(C(=O)Nc1cccc(S(=O)(=O)N2CCOCC2)c1)N1CCN(c2ccc(F)cc2)CC1 (stereo not given)	i	7	i	-0.45	-8	-3	nt
CC(C)(C)NC(=O)CN(Cc1ccc2c(c1)OCO2)C(=O)CNS(=O)(=O)c1ccccc1	i	18	i	nt	-6	4	nt
Cc1nn(C)c(C)c1NC(=O)Nc1cccc(C(F)(F)F)c1	i	3	i	0.021	-4	280	nt
CC(C)c1nc2n[nH]c(N)c2c2c1CCC2	i	3	i	nt	-10	408*	0
CCOC(=O)COc1nc(-c2ccc(C)cc2)cc(-c2ccco2)c1C#N	i	10	i	0.33	-7	400*	0
SMILES	KCNQ1 pot	AI-2 QS modul	KCNQ1 block	Cl transport mod	hERG rescue	SUMO Mot1 rescue	Yeast Mot1 SUMO
N#Cc1nc(-c2cccs2)oc1NCCc1ccccc1	i	2	i	nt	-13	-15	nt
CCCCN(C(=O)C1=COCCO1)c1c(N)n(Cc2ccccc2)c(=O)[nH]c1=O	i	nt	i	nt	-4	521*	-1
COc1ccc(CCC(=O)NNC(=S)Nc2cccc(C(C)=O)c2)cc1	i	1	i	-0.53	-3	+	0
COc1ccc(NC(=O)CN2C(=O)c3ccccc3S2(=O)=O)cc1OC	i	7	i	nt	-6	404*	0
COc1ccccc1C1CC(c2ccc(Cl)cc2)Nc2nc(N)nn21 (stereo not given)	i	13	i	0.037	-13	-16	nt
CC1(C)CNc2cc([N+](=O)[O-])ccc2S1	i	-4	i	-0.24	-2	810*	2
Cc1ccccc1P(=O)(CO)c1ccccc1C	i	1	i	0.93	0	414*	1
CCN(CC)C1CCN(C(=O)c2cc(COc3ccc(-n4cncn4)cc3)on2)C1 (stereo not given)	i	13	i	nt	-5	512*	0
O=C1OC(Cc2ccccn2)C(O)=C1C1=NCCCN1 (stereo not given)	i	22	i	1	2	375*	0
Cc1ccc(/C=N/c2sc3c(c2C#N)CCC3)s1	i	14	i	0.73	-9	-5	nt
CCOC(=O)C1ON2CCCCC2C1(O)C(F)(F)F (stereo not given)	i	15	i	-0.21	-3	528*	1
COc1ccc(S(=O)(=O)c2nnn(-c3cccc(OC)c3)c2N)cc1	i	-68	i	nt	-7	nt	nt
Cc1[nH]n(-c2ccccc2)c(=O)c1Sc1ccc(Cl)cc1	i	21	i	-0.44	-12	-3	nt
CCN(CC)CCNC(=O)CCn1c(=S)[nH]c2cc3c(cc2c1=O)OCO3	i	19	i	-0.029	-13	+	0
C=CCn1c(-c2cccc3ccccc23)n[nH]c1=S	i	-6	i	1.2	-9	-19	nt
COc1ccccc1N1CCN(CC(=O)Nc2nc(C)c(C(=O)N(C)C)s2)CC1	i	23	i	nt	-4	17	nt
CCOC(=O)C(C)(C)Sc1nc2c(cnn2-c2ccc(C)cc2)c(=O)[nH]1	i	8	i	-0.48	-8	373*	1
COc1ccccc1-c1nc2ccccc2nc1-c1ccccc1OC	i	0	i	-0.31	-9	395*	0
